This note sets out measurements from ChEMBL document CHEMBL1156235, “A novel class of antihyperlipidemic agents with low density lipoprotein receptor up-regulation via the adaptor protein autosomal recessive hypercholesterolemia” (J Med Chem, 2010).

Values after ≈ are worked out from the molar mass of the structure shown.

The test system of data set [1] is HepG2. Description: Upregulation of LDL receptor expression in human HepG2 cells assessed as DiI-LDL uptake after 19 hrs. It is filed as functional. Conditions: HepG2, 19 h. The gist of the method:
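HepG2 cells were grown 2-3 days in DMEM/F-12 with 10% FBS, then given compound in medium with 10% delipoprotein serum for 19 h at 37 °C. DiI-labelled human LDL was then added for 5 h, with 30-50-fold unlabelled LDL defining nonspecific uptake. Specific fluorescence per protein is expressed as % of control. EC25 is the concentration giving 25% up-regulation (n = 1).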

The target in data set [2] is T1, Sterol O-acyltransferase 1 (Rattus norvegicus, UniProt O70536).
T1 sequence (O70536 whole entry): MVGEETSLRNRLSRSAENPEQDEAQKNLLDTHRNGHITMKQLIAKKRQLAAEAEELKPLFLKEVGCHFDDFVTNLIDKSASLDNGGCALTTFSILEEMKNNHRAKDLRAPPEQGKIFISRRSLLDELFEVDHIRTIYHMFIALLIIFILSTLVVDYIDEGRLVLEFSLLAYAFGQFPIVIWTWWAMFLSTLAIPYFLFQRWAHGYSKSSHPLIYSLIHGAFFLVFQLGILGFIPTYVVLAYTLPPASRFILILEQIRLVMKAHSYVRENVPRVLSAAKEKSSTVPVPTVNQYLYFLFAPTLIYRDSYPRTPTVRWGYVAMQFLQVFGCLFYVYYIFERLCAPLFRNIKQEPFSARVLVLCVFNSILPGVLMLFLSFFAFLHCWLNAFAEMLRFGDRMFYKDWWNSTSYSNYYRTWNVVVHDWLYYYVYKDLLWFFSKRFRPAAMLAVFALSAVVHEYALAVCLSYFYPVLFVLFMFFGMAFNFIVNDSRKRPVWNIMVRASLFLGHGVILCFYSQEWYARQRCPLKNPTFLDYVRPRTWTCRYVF
Description: Inhibition of rat macrophages ACAT. The essentials: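 ACAT was taken from rat macrophages, and inhibition was measured once (n = 1).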

Data set [3] can be described thus: Cmax in hamster at 10 mg/kg. It is filed as ADME, organism-based. Also noted: dose 10 mg/kg. Conditions: cricetinae, in vivo. The gist of the method: (§1)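 Male hamsters received a single oral dose of 10 mg/kg as the sodium salt, and serum drug concentration was followed over time. Values are mean ± SEM, n = 3.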
A short description of data set [4]: AUC (0 to 360 mins) in hamster at 10 mg/kg. As to conditions: cricetinae, plasma. Also noted: time < 6 hr, dose 10 mg/kg. Format: ADME, organism-based. The essentials:
as §1

Data set [5] in a line: Solubility in phosphate buffer at pH 7.4 by HPLC analysis. It is filed as physicochemical. The essentials: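 Solubility in phosphate buffer was measured at room temperature, with the dissolved amount quantified by HPLC.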
Data set [6] deals with HepG2. Description: Increase of [125I]LDL cholesterol degradation in human HepG2 cells at 1 uM. Format: functional.
Data set [7] concerns Hamster. Description: Antihyperlipidemic activity in high-cholesterol diet fed hamster model assessed as reduction of plasma total cholesterol level at 3 mg/kg, po administered qd for 7 days. It is filed as functional, Cricetinae. Also noted: scale not given: the % may be the effect or the level left. The essentials: (§2)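 Hamsters fed a rich diet for 1 week were dosed orally by gavage once daily for 1 week. Plasma total cholesterol and LDL-C were then measured. Values are mean ± SEM.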

Data set [8] concerns Hamster. Description: Antihyperlipidemic activity in high-cholesterol diet fed hamster model assessed as reduction of plasma total cholesterol level at 1 mg/kg, po administered qd for 7 days. Format: functional, Cricetinae. Also noted: scale not given: the % may be the effect or the level left. The essentials:
as §2

The test system of data set [9] is HepG2. Description: Increase of [125I]LDL cholesterol degradation in human HepG2 cells at 0.01 uM. Format: functional.
In data set [10] the test system is Hamster. Description: Antihyperlipidemic activity in high-cholesterol diet fed hamster model assessed as reduction of plasma total LDL cholesterol level at 3 mg/kg, po administered qd for 7 days. Format: functional, Cricetinae. Also noted: scale not given: the % may be the effect or the level left. The essentials: as §2
For data set [11], the system named is Hamster. Description: Antihyperlipidemic activity in high-cholesterol diet fed hamster model assessed as reduction of plasma total LDL cholesterol level at 10 mg/kg, po administered qd for 7 days. It is filed as functional, Cricetinae. Also noted: scale not given: the % may be the effect or the level left. The essentials:
as §2

The subject of data set [12] is Hamster. Description: Antihyperlipidemic activity in high-cholesterol diet fed hamster model assessed as reduction of plasma total cholesterol level at 10 mg/kg, po administered qd for 7 days. It is filed as functional, Cricetinae. Also noted: scale not given: the % may be the effect or the level left. The gist of the method: as §2
Data set [13] relates to HepG2. Description: Increase of [125I]LDL cholesterol degradation in human HepG2 cells at 0.1 uM. It is filed as functional.
Data set [14] deals with Hamster. Description: Antihyperlipidemic activity in high-cholesterol diet fed hamster model assessed as reduction of plasma total LDL cholesterol level at 1 mg/kg, po administered qd for 7 days. It is filed as functional, Cricetinae. On the set-up: scale not given: the % may be the effect or the level left. The gist of the method: as §2

The term EC25 denotes the point of the concentration-response curve where the effect stands at 25%. Broadly, the IC50 is the midpoint of a concentration-inhibition curve. Take `COc1cccc(C2(C(=O)NS(=O)(=O)Oc3c(C(C)C)cccc3C(C)C)CCN(C(=O)c3ccccc3)CC2)c1`: the EC25 with HepG2 [1] is above 10 µM. Also, in data set [2], the half-inhibitory concentration (IC50) was above 1000 nM.

A word on the Cmax: it is the peak of the concentration-time curve. As usually defined, the AUC(0-t) is exposure summed from dosing to a finite time, without extrapolation to infinity. As to `COc1cccc(C2(C(=O)[N-]S(=O)(=O)Oc3c(C(C)C)cccc3C(C)C)CCN(c3ccccc3OC)CC2)c1.[Na+]`, the Cmax in data set [3] was found to be 420 ng/mL. The compound also came in with an AUC(0-t) at 6 h in [4] of 1160 ng·h/mL.

For the compound `COc1cccc(C2(C(=O)NS(=O)(=O)Oc3ccccc3)CCN(c3ccccc3OC)CC2)c1`, the EC25 in the data set with HepG2 [1] is above 10 µM. This compound returned a half-inhibitory concentration (IC50) in data set [2] above 1000 nM.

One may read the solubility as the concentration that dissolves in the medium under given conditions. `CCOc1cccc(C2(C(=O)NS(=O)(=O)Oc3c(C(C)C)cccc3C(C)C)CCN(c3ncccn3)CC2)c1` gave a solubility in data set [5] of 69 µg/mL (≈ 122 µM). For the same compound, the EC25 with HepG2 [1] turned out to be 3.1 µM.

As to `COc1cccc(C2(C(=O)Nc3c(C(C)C)cccc3C(C)C)CCN(c3ccccc3OC)CC2)c1`, the 25% effect concentration (EC25) in the data set on HepG2 [1] was above 10 µM. This compound registered a half-inhibitory concentration (IC50) in data set [2] above 1000 nM.

Take `COc1cccc(C2(C(=O)NS(=O)(=O)Nc3c(C(C)C)cccc3C(C)C)CCN(c3ccccc3OC)CC2)c1`: in the data set on HepG2 [1], the concentration for an effect of 25% (EC25) is above 10 µM. Further, in [2], the IC50 is above 1000 nM.

In [5], `CC(C)c1cccc(C(C)C)c1OS(=O)(=O)NC(=O)C1(c2cccc(OCCO)c2)CCN(c2ncccn2)CC1` yielded a solubility above 200 µg/mL. For the same compound, the EC25 with HepG2 [1] turned out to be 1.5 µM.

On to `COc1cccc(C2(C(=O)NS(=O)(=O)Oc3c(C(C)C)cccc3C(C)C)CCN(c3ncccn3)CC2)c1`, for which the Activity with HepG2 [6] is listed as 140%; in the data set on Hamster [7], -12%; in the data set with Hamster [8], -8%; in the data set on HepG2 [9], 119%; in the data set on Hamster [10], -27%; with Hamster [11] it was -38%. Also, the Activity is -17% in the data set with Hamster [12], 136% in the data set on HepG2 [13] and -24% in the data set on Hamster [14]. For the same compound, in the data set with HepG2 [1], the 25% effect concentration (EC25) came out at 0.047 µM. Besides, in [2], the half-maximal inhibitory concentration (IC50) was above 1000 nM.

`COc1cccc(C2(C(=O)NS(=O)(=O)Oc3c(C(C)C)cccc3C(C)C)CCN(c3ncc(Br)cn3)CC2)c1` had a solubility in data set [5] below 0.1 µg/mL. Further, in the data set on HepG2 [1], the EC25 is 0.61 µM. The compound further displayed a half-inhibitory concentration (IC50) in [2] above 1000 nM.

For `CCCc1cnc(N2CCC(C(=O)NS(=O)(=O)Oc3c(C(C)C)cccc3C(C)C)(c3cccc(OC)c3)CC2)nc1`, the 25% effect concentration (EC25) in the data set with HepG2 [1] was above 10 µM. The compound also returned a 50% inhibitory concentration (IC50) in [2] above 1000 nM.

Turning to `COc1cccc(C2(C(=O)NS(=O)(=O)Oc3ccccc3C)CCN(c3ccccc3OC)CC2)c1`, the EC25 in the data set with HepG2 [1] came to 3.88 µM. In [2], this compound had an IC50 above 1000 nM.

In data set [5], `CCCOc1cccc(C2(C(=O)NS(=O)(=O)Oc3c(C(C)C)cccc3C(C)C)CCN(c3ncccn3)CC2)c1` showed a solubility below 0.3 µg/mL. Further, the 25% effect concentration (EC25) in the data set on HepG2 [1] was above 10 µM.

Turning to `COc1cccc(C2(C(=O)NS(=O)(=O)Oc3c(C(C)C)cccc3C(C)C)CCN(c3ccccc3OC)CC2)c1.Cl`, in data set [3], the peak level (Cmax) was 300 ng/mL. The compound also displayed an area under the curve AUC(0-t) at 6 h in [4] of 690 ng·h/mL.

For the compound `COc1cccc(C2(C(=O)NS(=O)(=O)Oc3c(C(C)C)cccc3C(C)C)CCN(c3nccc(C)n3)CC2)c1`, in data set [5], the solubility is 200 µg/mL (≈ 353 µM). Also, the concentration for an effect of 25% (EC25) in the data set on HepG2 [1] was 0.5 µM. The same compound showed an IC50 in data set [2] above 1000 nM.

As for `COc1cccc(C2(C(=O)NS(=O)(=O)Oc3c(C(C)C)cccc3C(C)C)CCN(C(C)=O)CC2)c1`, in the data set with HepG2 [1], the concentration for an effect of 25% (EC25) is above 10 µM. Besides, in data set [2], the IC50 was above 1000 nM.

Turning to `COc1cccc(C2(C(=O)NS(=O)(=O)Oc3c(C(C)C)cccc3C(C)C)CCN(c3ncccc3OC)CC2)c1`, in the data set on HepG2 [1], the 25% effect concentration (EC25) is above 10 µM. In data set [2], this compound had an IC50 above 1000 nM.
